From ChEMBL document CHEMBL4513216, “Probing the Open Global Health Chemical Diversity Library for Multistage-Active Starting Points for Next-Generation Antimalarials” (ACS Infect Dis, 2020) come the findings set out here.

This series in a line: Toxicity liver stage against HepG2, at 10uM. Format: cell-based. Details: test concentration 10 uM, cell line HepG2-A16-CD81EGFP. The following applies: human, HepG2-A16-CD81EGFP cells; read-out: INHIBITION
A digest of the protocol:
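Uninfected HepG2-A16-CD81EGFP cells, 3 × 10^3 per well, 1536-well, plated on prespotted compound at 10 μM final, parasite-free screening media added to match infected plates; puromycin 10 μM positive, DMSO 0.5% negative; run in parallel with 48 h PbLuc assay at 37 °C, 5% CO2; viability by CellTiter-Glo luminescence, normalized to controls.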
For `CN(Cc1ccccc1)C(=O)CSc1ccc2c(c1)OCCO2`, the cytotoxicity at 10 µM is -9.48%.

For the compound `Cc1c(CS(C)(=O)=O)cccc1NCC1CCCCC1`, the cytotoxicity at 10 µM is -8.98%.

Turning to `Cc1cc(CC(=O)NCC(O)COc2ccc(F)c(F)c2)no1` (stereo unspecified), the cytotoxicity at 10 µM was -5.03%.

Consider `Cc1cc(C)n(CC(=O)N2CCCC2c2cc3cccnc3[nH]2)n1` (stereo unspecified), for which the cytotoxicity at 10 µM was 3.94%.

Take `Fc1ccc(C2CCCN2Cc2nnnn2C2CC2)cc1` (stereo unspecified): the cytotoxicity at 10 µM turned out to be 15.5%.

Turning to `O[C@@H]1CN(Cc2ccc(F)cc2)CC[C@H]1NCc1ccccn1`, the cytotoxicity at 10 µM is -2.83%.

In the case of `CCCc1cc(N2CCC(NCC3(O)CCCCC3)CC2)nc(C)n1`, the cytotoxicity at 10 µM was -2.48%.

For the compound `CC(C)OCc1cccc(NC(=O)N(C)Cc2ncnn2C)c1`, the cytotoxicity at 10 µM worked out at 4%.

Turning to `O=C1[C@H]2CN(Cc3ccc(F)cc3)C[C@H]2CN1c1cncnc1`, the cytotoxicity at 10 µM is -2.32%.

Consider `Cc1ccc(C(=O)NCC2CCN(C)c3ccccc32)c(=O)[nH]1` (stereo unspecified), for which the cytotoxicity at 10 µM turned out to be 12.6%.

On to `CCc1cc(NCCNC(C)=O)nc(N2CCOCC2)n1`, for which the cytotoxicity at 10 µM came to 2.38%.

`O=C(Cc1ccsc1)N1C[C@@H]2OCCN(c3cnccn3)[C@@H]2C1`: the cytotoxicity at 10 µM turned out to be 11.6%.

With `Cc1cc(N2CCOC(c3ccncn3)C2)ncn1` (stereo unspecified), the cytotoxicity at 10 µM came out at 2.91%.

As for `Cn1ncc2c(N3CCN4CCCCC4C3)nc(C3CCCC3)nc21` (stereo unspecified), the cytotoxicity at 10 µM is -139%.

Turning to `CCc1nc(C2CCCN(C(=O)c3ccc4[nH]cnc4c3)C2)no1` (stereo unspecified), the cytotoxicity at 10 µM was 1.48%.

In the case of `c1ccc(CO[C@@H]2C[C@H]3CN(c4ncccn4)CCN3C2)cc1`, the cytotoxicity at 10 µM was determined as 0.472%.

Consider `C[C@@H]1CN(C(=O)c2ccc[nH]2)C[C@]12CCN(CCN1CCCC1)C2=O`, for which the cytotoxicity at 10 µM was 10.4%.

With `CC(C)c1ncc2c(n1)CN(Cc1cccc(C#N)c1)CC2`, the cytotoxicity at 10 µM is -9.03%.

Consider `O=C(C[C@@H]1COC[C@H]2CN(Cc3cccnc3)C[C@@H]12)N1CCCC1`, for which the cytotoxicity at 10 µM was -128%.

On to `CN1CCN(c2ccccc2NC(=O)c2ccco2)CC1`, for which the cytotoxicity at 10 µM is -5.92%.

Regarding `COC(=O)c1cc2n(n1)CCN(C(=O)c1csc(CN(C)C)n1)C2`, the cytotoxicity at 10 µM was -8.44%.

On to `Cc1nc(C)c(C)c(N2CCC3(CCOC3)C2)n1` (stereo unspecified), for which the cytotoxicity at 10 µM was -1.31%.

On to `CNC(=O)CC1CCN(Cc2nc(-c3cccc(Cl)c3)oc2C)CC1`, for which the cytotoxicity at 10 µM was -9.75%.

In the case of `CN(Cc1cccnc1)CC1CNCc2nccn2C1` (stereo unspecified), the cytotoxicity at 10 µM is -77.2%.

As to `O=C(c1ccoc1)N1CC[C@@H]2O[C@@H](COCCN3CCCC3)CC[C@@H]21`, the cytotoxicity at 10 µM was -89.7%.

On to `CNc1ncc(-c2ccc(NC(=O)[C@@H]3CCCCN3)cc2)cn1`, for which the cytotoxicity at 10 µM was -7.66%.

Consider `Cc1cc(CN2CCN(C(=O)NCc3csc(C)n3)CC2)no1`, for which the cytotoxicity at 10 µM is -17.6%.

In the case of `O=C(Nc1ccccc1OCCc1ccccn1)NC1CCOCC1`, the cytotoxicity at 10 µM is 2.43%.

On to `OC(CNCCn1cccn1)c1ccc2c(c1)OCCO2` (stereo unspecified), for which the cytotoxicity at 10 µM is -0.361%.

Take `Cc1nc(C)c(C(=O)N2Cc3cc(F)ccc3CC2C)o1` (stereo unspecified): the cytotoxicity at 10 µM was 6.07%.

As for `Cc1cc(N2CC[C@H](O)C2)n2nc(C)c(C)c2n1`, the cytotoxicity at 10 µM is -3.62%.

As for `CN(Cc1cccc(-n2cccn2)c1)Cc1c[nH]cn1`, the cytotoxicity at 10 µM turned out to be 5.67%.

Consider `CCc1cc(N2CCC(NCCc3nc(C)c(C)s3)CC2)nc(C)n1`, for which the cytotoxicity at 10 µM is 0.902%.

As to `O=C(CCc1c(F)cccc1F)N1CCCCC1Cn1cccn1` (stereo unspecified), the cytotoxicity at 10 µM was -11.1%.

Consider `CS(=O)(=O)N1CCC2(CC1)COC(COc1cccnc1)C2` (stereo unspecified), for which the cytotoxicity at 10 µM was 7.61%.

Consider `CCC[C@@H]1CN(Cc2c[nH]nc2-c2ccc(OC)cc2)C[C@H]1NC(C)=O`, for which the cytotoxicity at 10 µM is -0.566%.

In the case of `Cc1nccn1-c1ccc(C(C)NCCC(C)C)cc1` (stereo unspecified), the cytotoxicity at 10 µM came to 15.9%.

Take `Cc1ccc(-c2cnc(CCC(=O)NCCN3CCOCC3)o2)cc1C`: the cytotoxicity at 10 µM is 7.36%.

On to `COCCN1CC[C@@H]2OC[C@H](C(=O)N(C)Cc3ccccn3)C[C@@H]2C1`, for which the cytotoxicity at 10 µM was -98.5%.

Consider `Cc1ccc(NC(=O)NC(C)c2nc[nH]n2)cc1Cl` (stereo unspecified), for which the cytotoxicity at 10 µM is -2.06%.

In the case of `Cc1cccc2nc(CN3CCCC(C)C3)cc(=O)n12` (stereo unspecified), the cytotoxicity at 10 µM is 2.46%.

Take `CC1CC(=O)c2cc(C(=O)N3CCc4ccccc43)c(=O)[nH]c2C1` (stereo unspecified): the cytotoxicity at 10 µM is -5.67%.

Turning to `Cc1ccc(S(=O)(=O)N2CCC3(CC(C(=O)NC4CCC4)=NO3)C2)cc1` (stereo unspecified), the cytotoxicity at 10 µM was -1.77%.

`O=C1CC2(CCNCC2)C(=O)N1Cc1ccc(F)cc1`: the cytotoxicity at 10 µM came to 6.68%.

As for `Cc1cc(C(F)(F)F)nc(CCNc2nc(C)nc3sccc23)n1`, the cytotoxicity at 10 µM amounted to 9.46%.

Regarding `COCC(=O)NCc1ccc(-c2ncncc2C(=O)N(C)C)cc1`, the cytotoxicity at 10 µM turned out to be 3.02%.

Take `COCCN(Cc1nc2c(cnn2C)c(=O)[nH]1)Cc1ccco1`: the cytotoxicity at 10 µM is -5.04%.

`COc1cc(F)ccc1-c1nc2c([nH]1)c(C1CC1)nn2C`: the cytotoxicity at 10 µM is -1.72%.

`O=C(Cn1c(=O)oc2ccccc21)N1Cc2cnn(CCO)c2C1`: the cytotoxicity at 10 µM amounted to 0.154%.

`c1cnn(CC2CCCCN2Cc2nc(-c3ccoc3)no2)c1` (stereo unspecified): the cytotoxicity at 10 µM is -5.22%.

As to `CN1CCCCC12Cc1ccccc1CN(C(=O)c1ccccc1)C2` (stereo unspecified), the cytotoxicity at 10 µM stood at 7.44%.

With `Cc1cc(N2CCCN(C(=O)CSCC3CC3)CC2)ccn1`, the cytotoxicity at 10 µM is -1.9%.

For the compound `O=C(Nc1cc(C(F)(F)F)c[nH]c1=O)C1CCCCN1` (stereo unspecified), the cytotoxicity at 10 µM was -0.924%.

In the case of `NC(=O)c1ccc(NC(=O)N2CCN(c3cccs3)CC2)c(F)c1`, the cytotoxicity at 10 µM was found to be 1.97%.

For `COc1cccc(NC(=O)Cc2c(C)nc3c(c2C)c(=O)[nH]n3C)c1`, the cytotoxicity at 10 µM turned out to be 5.05%.

Take `Cc1ccc(-c2n[nH]cc2CNCCn2cccn2)o1`: the cytotoxicity at 10 µM is -11.2%.

Consider `COc1ccc(CNCC2CCN(c3ccccc3OC)C2)cc1O` (stereo unspecified), for which the cytotoxicity at 10 µM is -8.54%.

In the case of `O=C(NC1CC1)C1CCN(c2nc3nc[nH]c(=O)c3s2)CC1`, the cytotoxicity at 10 µM is -6.5%.

In the case of `CN(Cc1nnc2n1CCC2)C(=O)Cc1ccc2c(c1)CCC2`, the cytotoxicity at 10 µM was -15.5%.

As to `CCC(CC)C(=O)N1CCN(Cc2cc(=O)c3ccccc3[nH]2)CC1`, the cytotoxicity at 10 µM is -9.55%.

For the compound `CN(C)C(=O)CN1CCC2(CC1)CC(=O)c1c(ccc3ccccc13)O2`, the cytotoxicity at 10 µM was determined as 3.28%.

Turning to `Cn1ccc(C(=O)N2CCCC(Cc3cccc4ncccc34)C2)n1` (stereo unspecified), the cytotoxicity at 10 µM stood at 22.1%.

For the compound `CN(C)C(=O)c1cccnc1SCc1ccccc1Cl`, the cytotoxicity at 10 µM worked out at 3.25%.

`CNc1cncc(C2CCCN2Cc2ccn(C)n2)n1` (stereo unspecified): the cytotoxicity at 10 µM was -6.88%.

On to `CC(C)N(Cc1ccccn1)C(=O)CCC(=O)c1ccccc1`, for which the cytotoxicity at 10 µM came to 3.33%.

As for `COc1ccc(S(=O)(=O)N2CCC[C@@H]3CN(C(=O)C4CC4)C[C@@H]32)cc1`, the cytotoxicity at 10 µM came out at 14.7%.

`CCOc1ccc(-c2c(-c3ccccc3)ncn2C2CCNC2)cn1` (stereo unspecified): the cytotoxicity at 10 µM is -51.9%.

As for `Cc1ccsc1C(=O)N1CCc2ncc(Cn3cccn3)n2CC1`, the cytotoxicity at 10 µM is -108%.

On to `O=C(O)CSc1nnc(-c2ccn[nH]2)n1-c1cccc(C(F)(F)F)c1`, for which the cytotoxicity at 10 µM amounted to 0.34%.

For `COCC(C)NC(=O)CN1CCC2(CC1)OCCO2` (stereo unspecified), the cytotoxicity at 10 µM stood at 7.3%.

`O=C(NCCCc1ccc(F)cc1)c1ccc(N2CCOCC2)cc1`: the cytotoxicity at 10 µM was -4.45%.

For the compound `CC(C(=O)NCc1cn2cc(Br)ccc2n1)S(C)(=O)=O` (stereo unspecified), the cytotoxicity at 10 µM was -16.4%.

For `Nc1ncnc2nc(C3CCCCN3)ccc12` (stereo unspecified), the cytotoxicity at 10 µM stood at 5.74%.

In the case of `N#CC1CCCN(S(=O)(=O)c2ccc(C(=O)NCC(F)F)cc2)C1` (stereo unspecified), the cytotoxicity at 10 µM was found to be 6.74%.

On to `COCc1nc(C(=O)NS(=O)(=O)c2ccc(F)c(F)c2)cs1`, for which the cytotoxicity at 10 µM is 7.97%.

`COCCN1CCC(NC(=O)C2(c3cc(C)cc(C)c3)CC2)CC1`: the cytotoxicity at 10 µM was -4.37%.

On to `c1cc(CN2C[C@@H]3COC[C@]3(COCC3CC3)C2)ccn1`, for which the cytotoxicity at 10 µM is -3.29%.

As to `c1ccc(N2CCC(c3ccncc3)CC2)cc1`, the cytotoxicity at 10 µM was 8.45%.

Regarding `CS(=O)(=O)CCn1ccc(NC(=O)Cc2cccc(Cl)c2)n1`, the cytotoxicity at 10 µM was -3.36%.

`CNS(=O)(=O)c1ccc(C(=O)N2CCCC2c2ccccc2C)o1` (stereo unspecified): the cytotoxicity at 10 µM was -6.23%.

Regarding `Cc1nc2c(C)cccc2cc1C(=O)N1CCC2(CC1)NCCNC2=O`, the cytotoxicity at 10 µM is -0.0638%.

In the case of `COCCOCC1(CNCc2ccc(F)cc2)C[C@@H](O)[C@@H](O)C1` (stereo partly specified), the cytotoxicity at 10 µM is -3.1%.

With `CCN1CCN(C2CCN(CC(=O)NCC(F)(F)F)CC2)C1=O`, the cytotoxicity at 10 µM is -2.99%.

For the compound `CC(NC(=O)NCc1ccccc1Cl)c1ccccn1` (stereo unspecified), the cytotoxicity at 10 µM was -11.1%.

`CN1C[C@H](O)C[C@H]1c1nc(-c2ccc3c(c2)OCO3)no1`: the cytotoxicity at 10 µM was found to be 6.88%.

Take `N#Cc1c[nH]nc1NCc1ccc2c(c1)OCO2`: the cytotoxicity at 10 µM was -8.75%.

For the compound `Cc1ccc(CS(=O)(=O)CC(=O)NCc2ccccc2F)cc1`, the cytotoxicity at 10 µM worked out at 0.515%.

On to `NCC1CCN(C2CCN(c3ccc(-c4ccco4)cc3)CC2)C1` (stereo unspecified), for which the cytotoxicity at 10 µM was 93.9%.

For the compound `CO[C@@H]1CCN(Cc2cccc(C)n2)[C@@H]2CN(Cc3ccncc3)C[C@@H]21`, the cytotoxicity at 10 µM amounted to 0.951%.

As for `Cc1cccc(C(C(=O)NCc2cc(C)[nH]n2)N(C)C)c1` (stereo unspecified), the cytotoxicity at 10 µM was -3.07%.

For `CCN1CCN(C(=O)CCC2CCN(C(C)CCC(=O)OC)CC2)CC1` (stereo unspecified), the cytotoxicity at 10 µM came out at 0.9%.

As for `O=C(c1cc(-c2cccs2)nc2ccccc12)N1CCN(CCO)CC1`, the cytotoxicity at 10 µM was -53.2%.

Regarding `COc1coc(CN2CCCC(CCc3ccc(F)c(F)c3)C2)cc1=O` (stereo unspecified), the cytotoxicity at 10 µM came out at 1.95%.

Consider `O=C(NCCc1nncn1C1CC1)C1SCCc2ccccc21` (stereo unspecified), for which the cytotoxicity at 10 µM came to 2.48%.

With `CCCN(CC(F)F)C(=O)CCc1c(C)nc2cc(O)nn2c1C`, the cytotoxicity at 10 µM was -147%.

Turning to `CCc1nc(C)c(CC(=O)N2CCC3(CC2)OCCCC3O)c(=O)[nH]1` (stereo unspecified), the cytotoxicity at 10 µM turned out to be 9.16%.
